Data set [1] in a line: Relative lipophilicity. Particulars: TLC, acetone/water 2:1 mobile phase. The format is physicochemical. An outline of the steps:
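Reversed-phase TLC on plates pre-dried 1 h at 105 °C, developed in acetone/water 2:1 (v/v); 1 µL of 3 mg/mL CHCl3 solution spotted. Rf averaged over five runs with varied spot positions; Rm = log[(1/Rf) − 1].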

For data set [2], the species on record is Mus musculus. Kind of data set: (§1) Dose which induced 50% of mice to fall from the rotarod. Format: functional. The gist of the method: (§2)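 Male Swiss mice (20–26 g, 48–54 days old), groups of 10, pretrained on a 3 cm rotarod at 8 rpm; tested 30 min after ip dosing. Failure meant falling within 2 min. TD50 by Litchfield–Wilcoxon, at least 32 animals.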
The species named for data set [3] is Mus musculus. As to the kind of experiment: Anticonvulsant activity against audiogenic seizures in DBA/2 mice (value required to prevent clonic phases of seizures). The format is functional. The gist of the method:
(§3)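 DBA/2 mice (8–12 g, 22–25 days old, either sex), groups of 10, given drug or vehicle ip (50% DMSO/50% saline, 0.1 mL/10 g) 30 min before auditory stimulation; latency and incidence of seizure phases scored. ED50 per phase by Litchfield–Wilcoxon, at least 32 animals per value.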

Data set [4] is filed under the species Mus musculus. Kind of data set: Anticonvulsant activity against clonic phase of the audiogenic seizures after pretreatment with aniracetam in DBA/2 mice. Format: functional. The gist of the method:
(§4)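 DBA/2 mice (8–12 g, 22–25 days old, either sex) pretreated with aniracetam, then given the benzodiazepine ip in 50% DMSO/50% saline; sound stimulation 30 min after dosing, with clonic or tonic phase scored. ED50 by Litchfield–Wilcoxon (at least 32 animals), compared with benzodiazepine alone.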

Data set [5] is filed under the species Mus musculus. Kind of data set: Anticonvulsant activity against audiogenic seizures in DBA/2 mice (value required to prevent tonic phases of seizures). Format: functional. An outline of the steps:
as §3

Data set [6] can be described thus: Therapeutic index (TD50/ED50) from the clonic phase of the audiogenic seizures. An outline of the steps: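 Ratio of rotarod TD50 (Swiss mice, 30 min after ip dosing) to ED50 for clonic phase of audiogenic seizures in DBA/2 mice (30 min after ip dosing). Both values from Litchfield–Wilcoxon fits, in µmol/kg.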
For data set [7], the system named is Mus musculus. As to the kind of experiment: Anticonvulsant activity against clonic seizures induced by icv injection of AMPA in DBA/2 mice. Format: functional. Particulars: central.
The species entered for data set [8] is Mus musculus. Kind of data set: Anticonvulsant activity against maximal electroshock (MES) seizures in swiss mice. Format: functional. An outline of the steps:
(§5)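 Swiss mice dosed ip (50% DMSO/saline) 45 min before ear-clip electroshock (50 mA, 20 ms pulses, 35 Hz, 400 ms). Protection taken as abolition of tonic hindlimb extension. Four to five doses, 8–10 mice each; ED50 by Litchfield–Wilcoxon.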
A general note: In the maximal electroshock model the usual endpoint is tonic extension of the hind limbs.

For data set [9], the species on record is Mus musculus. As to the kind of experiment: Anticonvulsant activity against pentylenetetrazole (PTZ)-induced seizures in swiss mice. The format is functional. An outline of the steps:
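Male Swiss mice (20–26 g, 42–48 days old) dosed ip in 50% DMSO/saline 45 min before PTZ 85 mg/kg sc (CD97); watched 30 min. Protection meant no clonic spasm lasting at least 5 s. ED50 by Litchfield–Wilcoxon.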

For data set [10], the species on record is Mus musculus. Kind of data set: Anticonvulsant activity against tonic phase of the audiogenic seizures after concomitant with flumazenil at 8.24 umol dose in DBA/2 mice. The format is functional. An outline of the steps: (§6)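 DBA/2 mice (8–12 g, 22–25 days old, either sex) given test drug ip in 50% DMSO/50% saline together with flumazenil at the stated dose, then auditory stimulation 30 min after dosing; clonic or tonic phase scored in groups of 10. ED50 by Litchfield–Wilcoxon, at least 32 animals per value.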

For data set [11], the species on record is Mus musculus. Kind of data set: Anticonvulsant activity against tonic phase of the audiogenic seizures after pretreatment with aniracetam in DBA/2 mice. Format: functional. The gist of the method:
as §4

Data set [12] is filed under the species Mus musculus. Kind of data set: Anticonvulsant activity against clonic phase of the audiogenic seizures after concomitant with flumazenil at 24.72 umol dose in DBA/2 mice. Format: functional. The gist of the method:
as §6

The species entered for data set [13] is Mus musculus. Kind of data set: Anticonvulsant activity against clonic phase of the audiogenic seizures after concomitant with flumazenil at 8.24 umol dose in DBA/2 mice. The format is functional. The gist of the method:
as §6

For data set [14], the system named is Mus musculus. As to the kind of experiment: Anticonvulsant activity against tonic seizures induced by icv injection of AMPA in DBA/2 mice. The format is functional. Particulars: central.
The nature of data set [15]: as §1. Format: ADME. Particulars: mouse, in vivo. The gist of the method:
as §2

The species named for data set [16] is Mus musculus. Kind of data set: Anticonvulsant activity against tonic phase of the audiogenic seizures after concomitant with flumazenil at 24.72 umol dose in DBA/2 mice. Format: functional. The gist of the method:
as §6

The species named for data set [17] is Mus musculus. As to the kind of experiment: Anticonvulsant activity against maximal electroshock (MES ) seizures in swiss mice. Format: functional. An outline of the steps: as §5

Molecules are shown by their SMILES.

In general, TD50 refers to the 50% point of the dose-response relation for the toxic effect studied. A low value points to harm at a small dose. Broadly, the ED50 is the dose that gives a 50% effect, or the effect in half of the subjects.

Turning to `COc1cc2c(cc1OC)C(c1cccc([N+](=O)[O-])c1)=NN=C(S)C2`, the Rm in [1] is 0.092.
Compound `COc1cc2c(cc1OC)C(c1ccc(N)cc1)=NN(C)C(=O)C2` returned a Rm in data set [1] of -0.421. The compound also returned a TD50 in data set [2] of 159 µmol/kg.
For the compound `COc1cc2c(cc1OC)C(c1ccc([N+](=O)[O-])cc1)=NNC(=O)C2`, the Rm in data set [1] is reported as -0.113.
Regarding `COc1cc2c(cc1OC)C(c1ccc(Br)cc1)=NNC(=O)C2`, the Rm in [1] turned out to be 0.035. This compound also displayed a TD50 in data set [2] of 226 µmol/kg.
For `COc1cc2c(cc1OC)C(c1ccc([N+](=O)[O-])cc1)=NN(C)C(=O)C2`, in data set [1], the Rm is 0.11.
On the same count and under the same terms, under `COc1cc2c(cc1OC)C(c1cccc([N+](=O)[O-])c1)=NNC(=O)C2` stands -0.135.
On to `COc1cc2c(cc1OC)C(c1cccc(N)c1)=NNC(=O)C2`, for which the Rm in data set [1] was -0.542. The compound further registered a TD50 in data set [2] of 51.5 µmol/kg.
As for `COc1cc2c(cc1OC)C(c1ccccc1)=NNC(=O)C2`, the Rm in data set [1] is -0.244. Besides, the ED50 in data set [3] was 33.9 µmol/kg.
In turn, `COc1cc2c(cc1OC)C(c1ccc(N)cc1)=NNC(=O)C2` came in with a Rm in data set [1] of -0.63. Further, the ED50 in data set [4] was found to be 65.4 µmol/kg.
As to `COc1cc2c(cc1OC)C(c1ccccc1)=NN(C)C(=O)C2`, the Rm in data set [1] is given as -0.003. The TD50 in data set [2] is 154 µmol/kg.
For `COc1cc2c(cc1OC)C(c1ccc(Cl)cc1)=NNC(=O)C2` the same measures were 0.012 and 240 µmol/kg.
In the case of `COc1cc2c(cc1OC)C(c1ccc(Br)cc1)=NN(C)C(=O)C2`, in data set [1], the Rm worked out at 0.263.
For the compound `COc1cc2c(cc1OC)C(c1ccccc1)=NN(C)C(=S)C2`, in [1], the Rm was 0.282. This compound registered a TD50 in data set [2] of 97.1 µmol/kg. The ED50 is 30.6 µmol/kg in data set [3] and 24.7 µmol/kg in data set [5]. In addition, the selectivity ratio in data set [6] is 3.17.
For the compound `COc1cc2c(cc1OC)C(c1ccc(Cl)cc1)=NN=C(S)C2`, the Rm in data set [1] turned out to be 0.244. The TD50 in [2] was 193 µmol/kg. Moreover, the ED50 was 82.4 µmol/kg in data set [3] and 55 µmol/kg in data set [5]. Also, in data set [6], the selectivity ratio worked out at 3.26.
For `COc1cc2c(cc1OC)C(c1cccc(N)c1)=NN=C(S)C2` the same measures were -0.259, 76.7 µmol/kg, 18.8 µmol/kg, 9.1 µmol/kg and 4.08.
For `COc1cc2c(cc1OC)C(c1ccc(N)cc1)=NN(C)C(=S)C2` the same measures were -0.072, 130 µmol/kg, 29.8 µmol/kg, 20.3 µmol/kg and 4.35.
Take `COc1cc2c(cc1OC)C(c1ccccc1)=NN=C(S)C2`: the Rm in [1] is reported as 0.014. Further, the ED50 in data set [7] amounted to 43.1 µmol/kg; in data set [8] it was 27.8 µmol/kg; in data set [9] it was 33.7 µmol/kg; in [10], 13.6 µmol/kg; in data set [11], 69.1 µmol/kg; in [12], 19.3 µmol/kg. Also, the ED50 in [13] is 22.4 µmol/kg; in [4] it was 98 µmol/kg; in [3], 19.7 µmol/kg; in [5], 15 µmol/kg; in data set [14] it was 31.1 µmol/kg; in data set [16] it was 12.6 µmol/kg. This compound came in with a TD50 in data set [15] of 98.9 µmol/kg. In data set [6], the selectivity ratio was determined as 5.02.
In the case of `COc1cc2c(cc1OC)C(c1ccc(Br)cc1)=NN=C(S)C2`, in data set [1], the Rm came to 0.269. In [2], this compound showed a TD50 of 73 µmol/kg. In addition, the ED50 in [3] came out at 52.1 µmol/kg; in data set [5], 33.3 µmol/kg. Besides, the selectivity ratio in data set [6] was found to be 1.4.
`COc1cc2c(cc1OC)C(c1ccc(Br)cc1)=NN(C)C(=S)C2` registered a Rm in data set [1] of 0.575. The ED50 in data set [3] was 105 µmol/kg; in data set [5] it was 60.4 µmol/kg.
`COc1cc2c(cc1OC)C(c1ccc(N)cc1)=NN=C(S)C2` gave a Rm in data set [1] of -0.308. Also, the ED50 in [7] is 17.1 µmol/kg; in data set [17], 7.75 µmol/kg; in data set [9], 15.4 µmol/kg; in data set [10], 3.24 µmol/kg; in data set [11], 38.5 µmol/kg; in data set [12] it was 7.1 µmol/kg. For the same compound, the ED50 is 6.9 µmol/kg in data set [13]; 46.1 µmol/kg in [4]; 6.3 µmol/kg in [3]; 3.3 µmol/kg in [5]; 11.9 µmol/kg in [14]; 3.22 µmol/kg in [16]. The same compound registered a TD50 in data set [15] of 42.6 µmol/kg. Moreover, the selectivity ratio in [6] was found to be 6.76.
Consider `COc1cc2c(cc1OC)C(c1ccc([N+](=O)[O-])cc1)=NN(C)C(=S)C2`, for which, in data set [1], the Rm turned out to be 0.333. Also, the ED50 in [3] is 103 µmol/kg; in data set [5], 81.5 µmol/kg.
In turn, `COc1cc2c(cc1OC)C(c1ccc([N+](=O)[O-])cc1)=NN=C(S)C2` yielded a Rm in data set [1] of 0.122. The TD50 in data set [2] was more than 150 µmol/kg. Further, the ED50 in [3] came out at 93.4 µmol/kg; in [5] it was 69.8 µmol/kg.
`CC1=NN=C(c2ccc(N)cc2)c2cc3c(cc2C1)OCO3` [GYKI-52466] showed a Rm in data set [1] of -0.308.

Values taken from ChEMBL document CHEMBL1131077, “3,5-Dihydro-4H-2,3-benzodiazepine-4-thiones: a new class of AMPA receptor antagonists” (J Med Chem, 1998).
